The values that follow come from ChEMBL document CHEMBL1671641, “1,5-benzodiazepines, a novel class of hepatitis C virus polymerase nonnucleoside inhibitors” (Antimicrob Agents Chemother, 2008).

The structures appear in SMILES notation.

Series [1] concerns Hepatitis C virus. Nature of the series: Non competitive inhibition of Hepatitis C virus 1b J4 recombinant NS5B Cdelta 21 RNA dependent RNA polymerase overexpressed in Escherichia coli BL21 (DE3) in presence of radiolabeled 20 nM GTP. On the set-up: species or system Hepatitis C virus subtype 1b. The procedure, abridged: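 Primer-dependent RdRp assay using purified C-terminally truncated NS5BΔ21 (genotype 1b J4) expressed in E. coli BL21(DE3). Enzyme was incubated with a poly(rC)/oligo(rG13) template, radiolabeled GTP at 20 nM, and a range of inhibitor concentrations. IC50 was derived by nonlinear regression of the dose-response curves. The run was done once in quadruplicate, reported as means ± SEM.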

The subject of series [2] is Hepatitis C virus. Nature of the series: Non competitive inhibition of Hepatitis C virus 1b J4 recombinant NS5B Cdelta 21 RNA dependent RNA polymerase overexpressed in Escherichia coli BL21 (DE3) in presence of radiolabeled 200 uM GTP.
Series [3] concerns Hepatitis C virus. Nature of the series: Inhibition of Hepatitis C virus 1b J4 recombinant NS5B Cdelta 21 RNA dependent RNA polymerase overexpressed in Escherichia coli BL21 (DE3) assessed as [alpha-33P]UTP incorporation by RdRp primer-independent transcription assay. On the set-up: species or system Hepatitis C virus subtype 1b. The procedure, abridged: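 De novo (primer-independent) RdRp assay: 190 nM NS5BΔ21 (1b J4) with 86 nM HCV 3′ UTR template RNA, 0.5 mM each ATP/GTP/CTP, 10 μM UTP plus [α-³³P]UTP, in 20 mM Tris-HCl pH 7.5, 1 mM DTT, 5 mM MgCl₂, 20 mM NaCl. Incubated 2 h at room temperature, stopped with EDTA/tRNA, TCA-precipitated on filters, and scintillation-counted. Quadruplicate.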

Series [4] concerns Hepatitis C virus. Nature of the series: Inhibition of Hepatitis C virus 1b J4 recombinant NS5B Cdelta 21 RNA dependent RNA polymerase overexpressed in Escherichia coli BL21 (DE3) by RdRp primer-dependent transcription assay. Also noted: species or system Hepatitis C virus subtype 1b.
Series [5] in a line: Cytotoxicity against CMV-Luc transfected human HuH7 cells after 5 days. The format is cell-based, Huh-7. The note with it: huh-7, 120 h, 120 h.
Series [6] has as its system Hepatitis C virus. Nature of the series: Antiviral activity against Hepatitis C virus 1b infected in human HuH7 cells assessed as inhibition of viral replication after 3 days by luciferase reporter assay. The format is functional, organism-based, Hepacivirus hominis, genotype 1b, Huh-7. The note with it: huh-7. Put shortly:
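HCV 1b subgenomic luciferase reporter replicon (clone ET) cells, 2,500 per well, were exposed to a nine-point 1/4 dilution series for 3 days. Replication was read as luciferase activity. Values are means ± SD from 2 to 23 independent experiments run in quadruplicate.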
On the technique in general: Reporter assays use an easily measured gene product as a stand-in for the process of interest.

For the next series, the system named is MT4. Nature of the series: Cytotoxicity against LTR-Luc transfected human MT4 cells […] after 3 days by ATPLite assay. The format is cell-based. The note with it: mt4, 72 h, 72 h. For orientation: Cellular ATP, detected with luciferase, serves as a proxy for viable cell number.
Series [7] in a line: Cytotoxicity against human HEK293T cells after 72 hrs by resazurin assay. The format is cell-based, HEK-293T. The procedure, abridged:
(§1)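 Cells were tested against eight serial fourfold dilutions for 72 h, at 3,000 cells/well for HEK293T and 4,000 cells/well for HepG2. Viability was read by resazurin staining. Values are means ± SD from two to eight independent experiments in quadruplicate.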
On the technique in general: The colour change of resazurin is a common sign of viable cells or microbes.

Series [8] relates to Hepatitis C virus. Nature of the series: Ratio of EC50 for Hepatitis C virus 796 infected in HuH7 cells to EC50 for Hepatitis C virus 796 harboring NNI M423T mutant site in NS5B infected in HuH7 cells. The class given is functional, Hepacivirus hominis, Huh-7. The procedure, abridged: (§2)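 NS5B NNI-site mutations were introduced into the genotype 1b ET subgenomic luciferase replicon by site-directed mutagenesis. RNA was made by in vitro transcription and tested in a transient-replication assay.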

In series [9] the test system is Hepatitis C virus. Nature of the series: Ratio of EC50 for Hepatitis C virus 796 infected in HuH7 cells to EC50 for Hepatitis C virus 796 harboring NNI C316Y mutant site in NS5B infected in HuH7 cells. The class given is functional, Hepacivirus hominis, Huh-7. The procedure, abridged: as §2
Series [10] has as its system Hepatitis C virus. Nature of the series: Ratio of EC50 for Hepatitis C virus 796 infected in HuH7 cells to EC50 for Hepatitis C virus 796 harboring NNI M414Q mutant site in NS5B infected in HuH7 cells. The class given is functional, Hepacivirus hominis, Huh-7. The procedure, abridged:
as §2

The nature of series [11]: Cytotoxicity against human HuH7 cells after 5 days by resazurin assay. The class given is cell-based, Huh-7. The note with it: HuH7 cells. Put shortly:
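Subconfluent HCV 1b subgenomic replicon cells, 500 per well and grown without G418, were incubated for 5 days with eight serial fourfold compound dilutions. Viability was read by resazurin. Values are means ± SD from two to eight independent experiments in quadruplicate.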

In series [12] the test system is Hepatitis C virus. Nature of the series: Ratio of EC50 for Hepatitis C virus 796 infected in HuH7 cells to EC50 for Hepatitis C virus 796 harboring NNI Y448A mutant site in NS5B infected in HuH7 cells. The class given is functional, Hepacivirus hominis, Huh-7. The procedure, abridged:
as §2

Series [13] in a line: Cytotoxicity against human MT4 cells after 3 days by ATPLite assay. The class given is cell-based. The note with it: MT4 cells. The procedure, abridged:
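MT4 cells, 5,000 per well, were incubated 3 days at 37°C with eight serial fourfold compound dilutions. Cytotoxicity was read as intracellular ATP by ATPlite 1step luminescence. Values are means ± SD from two to eight independent experiments in quadruplicate.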

In series [14] the test system is Hepatitis C virus. Nature of the series: Ratio of EC50 for Hepatitis C virus 796 infected in HuH7 cells to EC50 for Hepatitis C virus 796 harboring NNI P495L mutant site in NS5B infected in HuH7 cells. The format is functional, Hepacivirus hominis, Huh-7. The procedure, abridged:
as §2

The next series has as its target Translocator protein (Homo sapiens, UniProt P30536). Nature of the series: Inhibition of peripheral benzodiazepine BZD receptor by radioligand binding assay. Put shortly:
(§3)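 Radioligand binding assays for the GABA-A central BZD receptor and the peripheral BZD receptor were run as a single experiment in duplicate.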

Series [15] is described as follows: Cytotoxicity against human HepG2 cells after 72 hrs by resazurin assay. The format is cell-based. The note with it: HepG2 cells. Put shortly:
as §1

Series [16] has as its system Hepatitis C virus. Nature of the series: Ratio of EC50 for Hepatitis C virus 796 infected in HuH7 cells to EC50 for Hepatitis C virus 796 harboring NNI H95R mutant site in NS5B infected in HuH7 cells. The class given is functional, Hepacivirus hominis, Huh-7. Put shortly:
as §2

Series [17] in a line: Inhibition of Gamma-aminobutyric acid type-A (GABAA) receptor by radioligand binding assay. The procedure, abridged:
as §3

Series [18] concerns Hepatitis C virus. Nature of the series: Antiviral activity against Hepatitis C virus infected in cells assessed as log reduction in viral RNA level from baseline at 4500 mg administered BID for 14 days by Replicon Assays. The format is functional, Hepacivirus hominis.
Series [19] has as its system Hepatitis C virus. Nature of the series: Antiviral activity against Hepatitis C virus infected in cells assessed as log reduction in viral RNA level at 800 mg administered BID for 10 days. The class given is functional, Hepacivirus hominis.

Sequence of Translocator protein (P30536 whole entry): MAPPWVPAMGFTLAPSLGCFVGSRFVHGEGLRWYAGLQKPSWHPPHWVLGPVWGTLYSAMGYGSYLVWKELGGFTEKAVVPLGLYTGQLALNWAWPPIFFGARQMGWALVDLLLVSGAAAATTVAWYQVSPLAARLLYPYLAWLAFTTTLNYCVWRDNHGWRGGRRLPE

The term IC50 denotes the concentration needed to halve the response being measured. Broadly, the CC50 is the concentration that lowers cell viability or growth by half. Read a low CC50 as harm at low concentration. In general, EC50 refers to the concentration at which the effect is half-maximal. As for `CC(=O)N1c2ccccc2NC2=C(C(=O)CC(C)(C)C2)C1c1ccc(OCc2ccccc2)c(Cl)c1` (single isomer, unassigned; 4a), the IC50 came out at 1 µM in the series with Hepatitis C virus [1], 1.3 µM in the series on Hepatitis C virus [2], 0.9 µM in the series with Hepatitis C virus [3] and 1 µM in the series on Hepatitis C virus [4]. Further, the CC50 in series [5] was above 32 µM; in the series on MT4, 16.4 µM. The EC50 in the series on Hepatitis C virus [6] was 1.9 µM.
Consider `CC(=O)N1c2cccc(O)c2NC2=C(C(=O)CC(C)(C)C2)C1c1ccc(OCc2ccccc2)cc1Cl` (single isomer, unassigned; 7a), for which the CC50 at 72 h in [7] was above 25 µM; in [13] it was 56.5 µM; in series [15] it was 31.2 µM. Besides, the “fold change (FC)” value in the series on Hepatitis C virus [8], in the series with Hepatitis C virus [9], in the series on Hepatitis C virus [10], in the series on Hepatitis C virus [12], in the series with Hepatitis C virus [14] and with Hepatitis C virus [16] was 10 throughout. Also, half-maximal cytotoxicity in [11] (CC50 at 120 h) was put at 46.2 µM. Also, the concentration for half-maximal inhibition (IC50) was 0.05 µM in the series on Hepatitis C virus [3], 0.05 µM in the series on Hepatitis C virus [4], above 30 µM on Translocator protein and above 30 µM in series [17]. Besides, the figures for the CC50 (in [5]; with MT4) were 12.8 µM and 16.2 µM, respectively. The 50% effective concentration (EC50) in the series with Hepatitis C virus [6] was 1.2 µM.
With `[N-]=[N+]=N[C@]1(CO)O[C@@H](n2ccc(N)nc2=O)[C@H](O)[C@@H]1O` [4'-AZIDOCYTIDINE], in the series on Hepatitis C virus [18], the FC is given as 3.7.
As to `CC1CCC(C(=O)N(c2cc(-c3ccccc3)sc2C(=O)[O-])C2CCC(O)CC2)CC1.[Na+]` (stereo unspecified) [VCH-759], the FC in the series with Hepatitis C virus [19] is reported as 2.5.
